PMC7115619 (European Journal of Medicinal Chemistry, 2015)
Entries after “also recorded” stand apart in the source; their conditions may differ.

What was measured:
[1] = system: Vero cells; experiment: MTT cytotoxicity on Vero cells; assay type: cell-based, Cercopithecus aethiops; details: read-out: IC50 (μM) 72 h, inhibitory concentration of cell proliferation
[2] = system: HHV-2 (VR-734-G strain); experiment: Screening against HHV-2 by end-point titration technique; assay type: cell-based, Human Herpesvirus type 2; details: Vero cell line; 10 TCID50; 72 h
Outline: (§1)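 Vero cells (2.0 × 10^4 cells/well) were grown to ≥80% monolayer. 10 TCID50 virus was mixed with test compound (6.25–50 μg/mL) in DMEM/2% FBS containing CMC: 1% for HHV-1, 0.5% for HHV-2. Mixture held 15 min at room temperature, then incubated at 37 °C: 48 h (HHV-1) or 72 h (HHV-2). Crystal violet/formaldehyde stain, plaques counted. Titer reduction factor: ≥1 × 10^3 relevant, 1 × 10^2 moderate. Two experiments in quadruplicate.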

[3] = system: DENV-2; experiment: Plaque reduction assay, pre- and post-infection treatment, DENV-2; assay type: cell-based, Dengue virus type 2; details: Dengue virus, DENV2, Vero, 192 h, read-out: EC50 pre-infection treatment DENV-2
Outline: (§2)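 Vero monolayers (2.5 × 10^4 cells/well) received 100 PFU/well (DENV-2 New Guinea or HHV-2 VR-734-G). Pre-infection: virus/test compound mixture for 1 h at 37 °C, then PBS (pH 7.0) wash and CMC overlay. Post-infection: virus 1 h, wash, then compound in CMC. CMC was 2% for DENV-2 (8 days) and 0.75% for HHV-2 (72 h). Formaldehyde/crystal violet stain, plaques counted. EC50 by linear regression; mean of three experiments.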

[4] = system: HHV-1 (CDC Atlanta strain); experiment: Screening against HHV-1 by end-point titration technique; assay type: cell-based, Human Herpesvirus type 1; details: Vero cell line; 10 TCID50; 48 h
Outline: as §1

[5] = system: HHV-2; experiment: Plaque reduction assay, pre- and post-infection treatment, HHV-2; assay type: cell-based, Human Herpesvirus type 2; details: Vero, 72 h, read-out: EC50 pre-infection treatment HHV-2
Outline: as §2

| Compound | IC50 [1] [µM] | Rf, reduction factor of the viral titer, HHV-2 [2] | EC50 [3] [µM] | Rf, reduction factor of the viral titer, HHV-1 [4] | EC50 [5] [µM] |
| --- | --- | --- | --- | --- | --- |
| dextran sulfate [DEX-S] | > 10 | – | – | – | – |
| Nc1nc2c(ncn2COCCO)c(=O)[nH]1 [ACV, acyclovir] | – | 10^3 | – | – | – |
| CC(C)c1cc2c(cc1O)[C@@]1(C)CCC[C@@](C)(C=O)[C@@H]1CC2 [Compound 9, 18-oxoferruginol] | – | – | > 20.8 | did not show activity; also recorded: did not show reduction of viral titer | > 20.8 |
| CC(C)c1cc2c(cc1O)[C@@]1(C)CCC[C@@](C)(CN3C(=O)c4ccccc4C3=O)[C@@H]1CC2 [Compound 8] | – | – | > 29 | – | > 29 |
